pIC50: −log10 of the molar value. Calls of active or inactive are those of the source. No cut-off for these calls is given here.
Legend:
[1] = Glutathione peroxidase activity assessed by GSH-GSSG coupled assay; assay type: functional
Summary of the method: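 GPx-like activity measured by GSH–GSSG coupled assay: glutathione reductase 0.3 U/ml, NADPH 0.25 mM, GSH 0.5–6 mM, compound 0.025 mM (in methanol, 2% in buffer), H2O2 1 mM substrate. NADPH loss at 340 nm fitted to an exponential; initial rates from ε 6220 M-1 cm-1, corrected for uncatalysed H2O2–GSH reaction. Km and Vmax from Lineweaver–Burk plots.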

[2] = Inhibition of gamma radiation-induced lipid peroxidation in liposomes; assay type: functional
Summary of the method: (§1)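 Liposomal suspensions, N2O/O2-purged, pH 7.4 phosphate buffer, exposed to a constant 280 Gy γ-dose (Fricke dosimetry). Peroxidation followed as TBARS with compound at 0.025–0.150 mM. IC50 is the concentration giving 50% inhibition of lipid peroxidation.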

[3] = Effect on gamma irradiation-induced TBARS formation in liposomes at 50 uM; assay type: functional; summary of the method: as §1
[4] = Antioxidant activity assessed by singlet oxygen quenching ability; assay type: functional
[5] = Inhibition of horseradish peroxidase by spectrophotometric method; set-up: species or system Armoracia rusticana
Summary of the method: (§2)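 HRP (70 nM) with ABTS2- as substrate, with or without selenium compound at 0.06–0.1 mM. Reaction started by adding H2O2. Initial rates taken from the absorbance change at 645 nm (ABTS radical cation). Activity without compound set to 100%.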

[6] = tested on: Armoracia rusticana; assay: Inhibition of horseradish peroxidase at 100 uM; summary of the method: as §2
[7] = Antioxidant activity assessed by singlet oxygen quenching ability at 1mM; assay type: functional
[8] = Inhibition of gamma radiation-induced lipid peroxidation in liposomes at 200 uM; assay type: functional

| Structure (SMILES) | Km [1] [mM] | pIC50 [2] | Activity [3] | Activity [4] | pIC50 [5] | Activity ([3]; Liposome) | inhibition [6] [%] | Activity [7] | inhibition [8] [%] |
| --- | --- | --- | --- | --- | --- | --- | --- | --- | --- |
| O=c1c2ccccc2[se]n1-c1ccccc1 [EBSELEN] | 13.2 | 4.60 | Active | Active | 4.77 |  |  |  |  |
| O=C(Nc1ccccc1)c1ccccc1[Se]Cc1ccccc1 | 2.2 | 4.12 |  | Active | < 4.00 | Active | 33.1 |  |  |
| O=C(Nc1ccccc1)c1ccccc1[Te][Te]c1ccccc1C(=O)Nc1ccccc1 [EBSELEN DITELLURIDE] | 2.3 | 3.76 |  | Active | 4.76 | Active |  |  |  |
| C[Se]c1ccccc1C(=O)Nc1ccccc1 | 5.25 | 4.00 |  | Active | < 4.00 | Active | 25.5 |  |  |
| O=C(Nc1ccccc1)c1ccccc1[Se][Se]c1ccccc1C(=O)Nc1ccccc1 [EBSELEN DISELENIDE] |  |  |  |  | 4.30 | Active |  | inactive | 19 |

— ChEMBL document CHEMBL1137246, “Horseradish peroxidase inhibition and antioxidant activity of ebselen and related organoselenium compounds” (Bioorg Med Chem Lett, 2006)
